Screening data (PubChem BioAssay)
m5-HT2A agonist: mouse Htr2a agonists via beta-arrestin recruitment, primary screen, cell-based, luminescence. CHO-K1 mHTR2A beta-arrestin complementation; percent of 30 µM serotonin response. activation, % at 7.6 µM. hit rate 0.66% among 360,000. AID 624169, 2012;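 active means activation above a run cutoff, the mean activation of all tested compounds plus 3 SD, cut at about 14% in these data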;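 further: 0% = plate median of compound wells and 100% = 30 µM serotonin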
TAAR1 antag: human TAAR1 antagonists, primary screen, Fluo-8 calcium fluorescence, CHO RD-HGA16 cells. Trace amine-associated receptor 1 (Homo sapiens), Q96RJ0. antagonist. inhibition, % at 3 µM. hit rate 1.5% among 360,000. AID 624466, 2012;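 active means inhibition above a per-plate cutoff, the mean inhibition of test compounds on that plate plus 3 SD, cut at about 49% in these data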;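 further: 0% = DMSO plus EC80 beta-PEA response and 100% = DMSO alone without agonist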
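System: RD-HGA16 CHO cells with stable hTAAR1 and Gα16 | Probe or stimulus: EC80 β-phenethylamine stimulus | Dosing: 3 µM, single point | Times: Dye loading 75 min at 37 °C, then 30 min room temperature | Measured by: Fluo-8 calcium-sensitive fluorescence | Read-out basis: % inhibition of agonist calcium response | Replicates: n of 1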
TAAR1 ag: human TAAR1 agonists, primary screen, Fluo-8 calcium fluorescence, CHO RD-HGA16 cells. hit rate 0.99% among 360,000. Trace amine-associated receptor 1 (Homo sapiens), Q96RJ0. vehicle wells 0%, saturating PEA agonist 100%. activation, % at 3 µM;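 active means activation above the mean activation of all test compounds in the run plus 3 SD, cut at about 38% in these data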
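System: CHO-derived RD-HGA16 cells with stable Gα16 and human TAAR1 / Times: 17-24 h plating, Fluo-8 75 min 37 °C, 30 min RT / Technique: calcium-sensitive Fluo-8 signal, excitation 470-495, emission 515-575 nm / Measure: % activation relative to PEA EC100 response / Benchmarks: DMSO and PEA EC100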
MC4R antagonist: MC4R antagonists of cAMP signaling, primary screen, cell-based, TR-FRET, antagonist arm of biased-ligand search | Melanocortin receptor 4 (Homo sapiens), P32245 | MC4R-expressing cells, MTII-stimulated cAMP, LANCE TR-FRET | inhibition, % at 6.5 µM | hit rate 0.48% among 360,000 | AID 540295, 2011;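 active means inhibition above its plate's cutoff, the mean of tested wells on that plate plus 3 SD, cut at about 29% in these data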;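 further: 0% = Melanotan II alone and 100% = Melanotan II plus saturating MCL0020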
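System – human MC4R-expressing U2OS cells · Also added – Melanotan II · Dosing – one concentration, 6.5 µM nominal · Timing – 30-min compound, 1-h challenge, 1-h detection, room temperature · Measured by – Eu-cAMP/anti-cAMP TR-FRET, emission 671 nm · Replicates – singlicate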
MC4R ag barr: MC4R agonists recruiting beta-arrestin, primary screen, cell-based, luminescence, agonist arm of biased-ligand search. Melanocortin receptor 4 (Homo sapiens), P32245. U2OS MC4R beta-arrestin complementation; percent of melanotan II response, DMSO zero. activation, % at 8.9 µM. hit rate 0.98% among 360,000. AID 540308, 2011;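 active means activation above a per-plate cutoff, the mean activation of sample wells on that plate plus 3 SD, cut at about 8% in these data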
B2AR ag: beta2AR agonists driving receptor internalization, primary screen, cell-based, FAP fluorogen, flow cytometry; Beta-2 adrenergic receptor (Homo sapiens), P07550; Am2.2-beta2AR cells; response, % (test concentration not listed); hit rate 0.43% among 340,000;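 active means response above a set limit, near 3 SD of response in nonfluorescent compounds, cut at about 42% in these data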
Target sequence (P07550 whole entry, looked up): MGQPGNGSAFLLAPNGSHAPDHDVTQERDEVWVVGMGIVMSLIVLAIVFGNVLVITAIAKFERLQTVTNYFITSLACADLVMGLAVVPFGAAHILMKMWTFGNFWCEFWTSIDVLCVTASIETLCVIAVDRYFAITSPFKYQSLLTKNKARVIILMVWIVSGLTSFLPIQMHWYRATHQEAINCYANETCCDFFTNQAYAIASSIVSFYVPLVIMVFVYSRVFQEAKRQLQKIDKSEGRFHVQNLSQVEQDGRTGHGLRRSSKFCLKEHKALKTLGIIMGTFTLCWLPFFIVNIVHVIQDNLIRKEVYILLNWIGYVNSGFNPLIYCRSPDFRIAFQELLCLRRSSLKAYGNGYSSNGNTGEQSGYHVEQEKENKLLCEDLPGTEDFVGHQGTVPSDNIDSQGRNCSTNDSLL
MC4R barr conf: MC4R beta-arrestin agonists, retest, confirmation, cell-based, luminescence, U2OS; shares compounds with MC4R ag barr; U2OS MC4R beta-arrestin recruitment; scaled DMSO 0%, Melanotan II 100%; activation, % at 8.9 µM; hit rate 31% among 2,400; AID 602192, 2012;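 active means mean activation across replicates above the hit cutoff set in the earlier primary screen, cut at about 8% in these data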
MOR DOR agonist: agonists of MOR-DOR heterodimerization, counter-screen for MC4R biased agonist project, cell-based, luminescence | shares compounds with MC4R ag barr | U2OS PathHunter beta-arrestin, beta-gal luminescence; percent of deltorphin B response, DMSO zero | activation, % at 9.2 µM | hit rate 5.8% among 2,400;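 active means mean activation across replicates exceeds the hit threshold derived in the earlier primary screen, cut at about 18% in these data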;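 further: 100% = deltorphin B at 0.9 µM final and 0% = DMSO alone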
* = called active by the depositor; · = no result shown. A selection: hits, their analogues and other compounds. The true share with any hit is near 4.3%.

SMILES	m5-HT2A agonist	TAAR1 antag	TAAR1 ag	MC4R antagonist	MC4R ag barr	B2AR ag	MC4R barr conf	MOR DOR agonist
Cc1ccc(C(=O)N/C(=C\c2ccc(-c3ccc(Br)cc3)o2)C(=O)NCCCN(C)C)cc1	-2	-3	19	12	11*	41	9.1*	10
O=[N+]([O-])c1ccccc1-c1cc(-c2cc(Cl)ccc2O)n[nH]1	-4	37	24	14	-2	2	·	·
OC1(c2cccc(C(F)(F)F)c2)CCN(c2ncnc3c2[nH]c2ccccc23)CC1	-1	56*	23	6	11*	-17	2	5
O=C(Nc1ccc(Br)cc1)c1ccc(CSC2=NCCS2)cc1	-4	-4	14	1	29*	1	3	13
O=C(c1cc(-c2ccc(O)cc2)on1)N1CCN(c2ccc(F)cc2)CC1	-5	1	1	11	11*	7	-1	6
COc1ccc(CC(N)c2csc(Nc3ncccn3)n2)cc1 (centres undefined)	1	0	2	9	2	·	·	·
N/C(Cc1ccc(Cl)cc1)=N\OC(=O)c1cccc2ccccc12	1	-4	6	3	11*	7	11*	13
O=C(Nc1cc(Cl)ccc1Cl)c1ccc(-c2ccccc2)cc1	-10	-29	2	-7	9.8*	3	5	9
S=C(NCCc1ccccc1)N/N=C/c1ccccc1Cl	-5	-13	7	-5	-1	0	·	·
Cc1cc(C)nc(N2CCC(C(=O)Nc3ccc4c(c3)OCO4)CC2)n1	-4	-17	0	17	2	7	·	·
Nc1c(-c2cccs2)cnn1-c1nc(-c2ccc(Cl)cc2Cl)cs1	2	-20	9	-1	19*	-6	21*	3
O=c1c2ccccc2[nH]c(=S)n1Cc1ccc2c(c1)OCO2	-4	-10	1	12	6	-11	·	·
Cc1ccc(OCC(=O)Nc2ccccc2C(=O)N2CCCC2)cc1	-3	2	5	9	-1	-1	·	·
COC(CNC(=O)c1ccc2c(c1)nc(C)n2-c1cccc(F)c1)OC	0	-5	7	5	-1	8	·	·
COc1cc(C(=O)NCc2nnc(SCC(=O)NC3CCCC3)o2)cc(OC)c1OC	8	-6	1	-2	4	-3	·	·
O=C(O)CCCN1C(=O)/C(=C/c2cn(-c3ccccc3)nc2-c2cccs2)SC1=S	0	41	13	19	9.9*	-1	6	1
Cc1cccc(C)c1-n1nnnc1C1c2ccccc2C(=O)N1CCCn1ccnc1 (centres undefined)	0	-2	0	·	·	·	·	·
CCOC(=O)c1cccc(NC(=O)CSc2nnc(COc3ccccc3C)o2)c1	4	39	8	-12	11*	8	3	9
Cc1ccc(SCC(=O)NC(=O)Nc2ccc3c(c2)OCCO3)cc1C	8	3	6	5	15*	8	5	5
CC1(C)ON=C(c2cccc(F)c2)NC1=O	3	-9	-1	13	0	·	·	·
O=C(Nc1nccs1)c1ccc(COc2c(F)c(F)cc(F)c2F)cc1	-3	6	5	15	11*	-2	6	5
COc1cccc(N2CC(C(=O)Nc3c(C(N)=O)oc4ccccc34)CC2=O)c1 (centres undefined)	-5	-9	5	11	-5	7	·	·
COc1ccc(COc2cc(-c3cccc(OC)c3)nc3ccc(NC(=O)c4ccc(Cl)cc4)cc23)cc1	6	26	8	1	-1	-9	·	·
Cc1ccc(C)c(OCc2ccc(C(=O)NN)o2)c1	5	-28	-1	5	15*	-7	-3	2
CCOc1ccc(N2C(=O)/C(=C/c3cccs3)N(C)C2=S)cc1	1	-5	5	4	26*	-13	12*	4
SMILES	m5-HT2A agonist	TAAR1 antag	TAAR1 ag	MC4R antagonist	MC4R ag barr	B2AR ag	MC4R barr conf	MOR DOR agonist
COc1cccc(-c2cc(NC(C)=O)c3ncc(-c4ccc(OC)c(OC)c4)n3c2)c1	-5	26	3	6	17*	·	11*	3
COc1ccc(/C=C/C(=O)Nc2ccc(OC)cc2[N+](=O)[O-])cc1	5	-1	0	-4	32*	3	7	10
CN1OC[C@@H]2CN(C(=S)Nc3cc(C(F)(F)F)cc(C(F)(F)F)c3)[C@H](c3ccccc3Br)C[C@@H]21	·	-16	0	·	·	·	·	·
CN1CCN(c2ccc(Cl)cc2NC(=O)c2ccc(S(=O)(=O)N(C)C)cc2)CC1	-3	7	3	0	-1	4	·	·
COc1ccc(CCNC(=O)CSc2nc(-c3ccco3)cc(C(F)(F)F)n2)cc1OC	1	0	12	6	2	-10	·	·
Oc1ccccc1C=NCCN=Cc1ccccc1O	1	-18	3	12	2	-3	·	·
C=CC[C@@H](CC(=O)OC(C)(C)C)C(=O)OC[C@@H]1CCCN1C(=O)[C@@H](CC=C)CC(=O)N[C@@H](CO)Cc1ccccc1	-4	16	2	11	-1	-3	·	·
Cc1ccc(N2C(=O)CS/C2=N\C(=S)Nc2ccccc2)cc1	1	-37	2	5	27*	7	2	9
Cc1nc(CCNC(=O)CC2C(=O)NCCN2Cc2ccccc2)nc2c1CCC2 (centres undefined)	0	-14	0	2	0	0	·	·
Cc1noc(C)c1S(=O)(=O)N1CCCc2nc(-c3ccc(F)cc3)ccc21	·	10	2	·	·	·	·	·
